Laboratory results published in article PMC7758886 (ACS Omega, 2020).

Key:
[1] = system: β1 adrenergic receptor (β1AR); assay: Epac-S^H187 FRET cAMP production; format: cell-based; conditions: HEK293, Epac-S^H187 sensor; at least three individual experiments
[2] = system: α1A adrenergic receptor (α1AAR); assay: FRET-based Gαq activation, α1A adrenergic receptor; format: cell-based; conditions: HEK293, 96-well
[3] = system: CXCR4; assay: FRET-based Gαi2 activation, 96-well plate, CXCR4; format: cell-based; conditions: HEK293, Gαi2 FRET sensor, ± SD, three to four independent plate reader experiments
[4] = molecular target: Carausius morosus allatostatin-C receptor with C-terminal EYFP (CmorAlstRC-EYFP) (Carausius morosus); assay: FRET or BRET
[5] = molecular target: CmorAlstRC ΔN-term mutant (Carausius morosus)
[6] = system: endogenous β-AR (HEK293 cells); assay: Single-cell FRET microscopy of isoprenaline-stimulated cAMP production; format: cell-based; conditions: 3 nM isoprenaline, continuous
In short: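 HEK293 cells co-transfected (Effectene) with receptor and Epac-SH187 cAMP FRET sensor; medium changed 16 h post-transfection, reseeded on PLL-coated coverslips, imaged 36–48 h post-transfection. One cell per coverslip, continuously perfused with FRET buffer (HEPES, pH 7.35) and/or ligand. FRET = corrected YFP/CFP ratio, normalized to baseline; cAMP rise lowers FRET. Traces averaged over eight cells from 3 days.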

Question: What does the source list for `NC[C@H](O)c1ccc(O)c(O)c1` [NE, Norepinephrine]?
Answer: change in FRET signal (cAMP production) [1]: decreased the FRET response (increased the cAMP level) in a NE concentration-dependent manner; Gαq FRET sensor activation [2]: induced a concentration-dependent FRET decrease in the Gαq sensor

Question: For “CXCL12: agonist of CXCR4, positive control for Gαi2 activation”, which “pEC50, Gαi2 activation” value [3] is on record?
Answer: 9.49 ± 0.1

Question: What does the source list for “human Gαi2-ECFP (from UniProt P04899 1-355) (natural protein)”?
Answer: pEC50 of AST-C for the FRET change between CmorAlstRC-EYFP and Gαi2-ECFP [4]: 8.84; tau of association (apparent, with 1 μM AST-C) [4]: 227 ms; tau of dissociation (apparent, wash-off of 1 μM AST-C) [4]: 3.8 s

Question: Which pEC50 of Gαi2 FRET sensor activation by DmelASTC, ΔN-term mutant, 96-well plates [5] does the source give for “Drosophila melanogaster pGlu AST-C peptide (DmelASTC)” here?
Answer: 8.47

Question: For `CC(C)NCC(O)c1ccc(O)c(O)c1` (centres unmarked) [Iso, isoprenaline], which “FRET response, cAMP production” value [6] is on record?
Answer: sharp decrease in FRET
